Key:
PCSK9/LDLR = PCSK9/LDLR (Homo sapiens, UniProt Q8NBP7); experiment: Inhibition of recombinant human His-tagged PCSK9 interaction with recombinant LDLR AB domain (unknown origin) measured after 3 hrs by horseradish peroxidase-coupled TMB substrate based spectrophotometry; format: protein assay
Method in brief: (§1)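 ELISA plates pre-coated with LDLR-EGF-AB domain. Compounds serially diluted from 10 mM DMSO stocks in reaction buffer, with 7 ng His-tagged human PCSK9 added, 3 h at room temperature with shaking. Binding detected with biotinylated anti-His antibody (1 h), then HRP-streptavidin (20 min), then substrate (15 min); absorbance read at 450/540 nm. IC50 taken from the % inhibition curve.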

[1] = target: Mast/stem cell growth factor receptor Kit (Homo sapiens, UniProt P10721); experiment: Inhibition of recombinant human N-terminal GST-tagged c-Kit (544 to end residues) expressed in baculovirus infected Sf21 insect cells using FAM-labelled P22 peptide as substrate preincubated for 10 mins followed by substrate addition and measured after 1 hr in presence of ATP by fluorescence assay
[2] = target: Tyrosine-protein kinase ABL1 (Homo sapiens, UniProt P00519); experiment: (§2) Inhibition of recombinant human N-terminal His-tagged Abl (2 to 1130 residues) expressed in baculovirus expression system using FAM-labelled P2 peptide as substrate preincubated for 10 mins followed by substrate addition and measured after 1 hr in presence of ATP by fluorescence assay
Sequence of Tyrosine-protein kinase ABL1 (P00519 whole entry, the tested form may be a part): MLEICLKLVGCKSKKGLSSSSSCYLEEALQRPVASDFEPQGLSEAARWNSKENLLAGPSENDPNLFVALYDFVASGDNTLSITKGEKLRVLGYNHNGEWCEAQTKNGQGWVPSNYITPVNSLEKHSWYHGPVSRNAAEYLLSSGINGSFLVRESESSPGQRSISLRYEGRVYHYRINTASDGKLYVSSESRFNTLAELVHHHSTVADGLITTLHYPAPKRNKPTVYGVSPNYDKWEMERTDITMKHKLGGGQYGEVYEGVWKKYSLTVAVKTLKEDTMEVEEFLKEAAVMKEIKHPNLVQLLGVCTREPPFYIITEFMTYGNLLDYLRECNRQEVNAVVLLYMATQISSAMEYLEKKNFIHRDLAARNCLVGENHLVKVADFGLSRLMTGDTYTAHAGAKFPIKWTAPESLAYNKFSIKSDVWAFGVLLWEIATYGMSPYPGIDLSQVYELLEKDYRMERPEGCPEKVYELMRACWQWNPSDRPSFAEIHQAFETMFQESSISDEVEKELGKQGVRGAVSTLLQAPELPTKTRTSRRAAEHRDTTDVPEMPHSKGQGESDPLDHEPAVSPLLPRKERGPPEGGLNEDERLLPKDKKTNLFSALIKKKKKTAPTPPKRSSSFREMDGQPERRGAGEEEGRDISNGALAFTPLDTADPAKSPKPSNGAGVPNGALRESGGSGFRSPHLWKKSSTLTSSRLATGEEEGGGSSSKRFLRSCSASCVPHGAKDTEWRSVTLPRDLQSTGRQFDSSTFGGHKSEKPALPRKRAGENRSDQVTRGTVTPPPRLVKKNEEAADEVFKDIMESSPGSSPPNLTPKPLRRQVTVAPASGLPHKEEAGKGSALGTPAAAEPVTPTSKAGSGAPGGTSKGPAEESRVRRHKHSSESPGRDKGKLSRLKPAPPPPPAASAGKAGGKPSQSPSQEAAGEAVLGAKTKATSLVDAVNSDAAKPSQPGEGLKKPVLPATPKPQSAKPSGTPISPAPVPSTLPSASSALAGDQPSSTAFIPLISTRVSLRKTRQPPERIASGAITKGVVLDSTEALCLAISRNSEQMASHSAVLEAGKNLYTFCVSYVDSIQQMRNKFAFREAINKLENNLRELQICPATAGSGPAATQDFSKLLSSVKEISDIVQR

[3] = target: Platelet-derived growth factor receptor beta (Homo sapiens, UniProt P09619); experiment: as §2, with “GST-tagged PDGFRbeta cytoplasmic domain (557” for “His-tagged Abl (2”, “1106” for “1130”, “P22” for “P2”
Sequence of Platelet-derived growth factor receptor beta (P09619 whole entry, the tested form may be a part): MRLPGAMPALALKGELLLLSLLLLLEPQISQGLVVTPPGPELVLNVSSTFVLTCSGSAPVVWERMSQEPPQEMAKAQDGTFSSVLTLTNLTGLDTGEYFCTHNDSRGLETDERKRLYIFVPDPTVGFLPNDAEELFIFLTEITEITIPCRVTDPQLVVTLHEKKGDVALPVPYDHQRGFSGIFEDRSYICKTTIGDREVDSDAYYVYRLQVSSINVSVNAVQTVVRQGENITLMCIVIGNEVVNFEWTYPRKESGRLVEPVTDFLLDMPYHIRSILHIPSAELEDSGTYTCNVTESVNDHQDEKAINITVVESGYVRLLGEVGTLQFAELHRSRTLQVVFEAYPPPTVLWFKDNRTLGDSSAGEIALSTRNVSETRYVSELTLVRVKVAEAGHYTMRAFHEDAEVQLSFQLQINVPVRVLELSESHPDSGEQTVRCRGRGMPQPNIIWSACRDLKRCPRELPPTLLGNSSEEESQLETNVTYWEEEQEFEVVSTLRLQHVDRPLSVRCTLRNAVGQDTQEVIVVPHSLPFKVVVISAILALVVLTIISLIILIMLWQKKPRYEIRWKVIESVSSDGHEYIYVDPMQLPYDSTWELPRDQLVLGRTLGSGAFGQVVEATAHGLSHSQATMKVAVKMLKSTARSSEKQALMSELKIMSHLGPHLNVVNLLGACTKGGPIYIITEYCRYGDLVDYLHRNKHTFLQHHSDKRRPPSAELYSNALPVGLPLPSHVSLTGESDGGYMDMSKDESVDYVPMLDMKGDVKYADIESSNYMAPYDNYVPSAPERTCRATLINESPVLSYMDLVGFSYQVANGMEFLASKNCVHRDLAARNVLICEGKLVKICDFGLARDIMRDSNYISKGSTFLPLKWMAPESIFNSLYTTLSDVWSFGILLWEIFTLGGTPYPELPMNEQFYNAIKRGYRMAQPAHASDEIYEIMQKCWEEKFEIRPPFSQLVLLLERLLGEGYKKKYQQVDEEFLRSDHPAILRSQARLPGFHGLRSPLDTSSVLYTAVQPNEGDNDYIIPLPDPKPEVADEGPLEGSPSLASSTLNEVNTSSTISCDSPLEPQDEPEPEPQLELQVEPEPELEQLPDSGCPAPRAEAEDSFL

[4] = target: Proto-oncogene tyrosine-protein kinase Src (Homo sapiens, UniProt P12931); experiment: Inhibition of recombinant human full-length N-terminal GST-tagged SRC (1 to 536 residues) expressed in baculovirus expression system using FAM-labelled P4 peptide as substrate preincubated for 10 mins followed by substrate addition and measured after 1 hr in presence of ATP by fluorescence assay
Sequence of Proto-oncogene tyrosine-protein kinase Src (P12931 2-536 limits assumed): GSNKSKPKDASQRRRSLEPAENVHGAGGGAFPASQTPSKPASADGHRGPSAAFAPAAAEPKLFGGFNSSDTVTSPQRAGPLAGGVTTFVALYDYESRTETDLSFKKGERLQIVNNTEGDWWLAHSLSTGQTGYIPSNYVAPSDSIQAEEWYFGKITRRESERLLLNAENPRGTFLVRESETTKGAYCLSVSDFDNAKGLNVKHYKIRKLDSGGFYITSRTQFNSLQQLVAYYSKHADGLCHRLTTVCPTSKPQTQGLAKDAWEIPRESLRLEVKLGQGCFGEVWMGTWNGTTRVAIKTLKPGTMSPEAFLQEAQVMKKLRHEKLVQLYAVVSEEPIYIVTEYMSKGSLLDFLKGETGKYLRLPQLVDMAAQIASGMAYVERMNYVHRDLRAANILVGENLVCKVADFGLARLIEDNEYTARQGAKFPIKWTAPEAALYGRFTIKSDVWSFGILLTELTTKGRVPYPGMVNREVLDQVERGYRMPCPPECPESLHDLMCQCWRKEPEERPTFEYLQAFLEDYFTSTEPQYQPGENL

[5] = Clearance in CD1 mouse at 0.4 mg/kg, iv administered as cassette dose measured upto 24 hrs by LC-MS/MS analysis; format: ADME, organism-based; details: in vivo
Method in brief: (§3)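 Male CD1 mice (second cassette 28–29 g, 7–8 weeks) given one IV 5-in-1 cassette at 0.4 mg/kg per compound in 5% DMAC/5% Solutol HS15/90% saline. Blood (~20 µL) into K2EDTA from the facial vein at 0.083–24 h, terminal bleed by cardiac puncture under isoflurane. Blood diluted with deionised water, stored at −80 °C, analysed by positive-ESI mass spectrometry.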

[6] = Volume of distribution at steady state in CD1 mouse at 0.4 mg/kg, iv administered as cassette dose measured upto 24 hrs by LC-MS/MS analysis; format: ADME, organism-based; details: in vivo, read-out: Vdss; method in brief: as §3
[7] = Terminal half life in CD1 mouse at 0.4 mg/kg, iv administered as cassette dose measured upto 24 hrs by LC-MS/MS analysis; format: ADME, organism-based; details: in vivo, read-out: beta t1/2 (converted); method in brief: as §3
[8] = AUClast in CD1 mouse at 0.4 mg/kg, iv administered as cassette dose measured upto 24 hrs by LC-MS/MS analysis; format: ADME, organism-based; set-up: time < 24 hr, dose 0.4 mg/kg, route intravenous; details: in vivo; method in brief: as §3
[9] = AUCinfinity in CD1 mouse at 0.4 mg/kg, iv administered as cassette dose measured upto 24 hrs by LC-MS/MS analysis; format: ADME, organism-based; set-up: dose 0.4 mg/kg, route intravenous, time infinity; details: in vivo; method in brief: as §3
[10] = Mean residence time (0 to infinity) in CD1 mouse at 0.4 mg/kg, iv administered as cassette dose measured upto 24 hrs by LC-MS analysis; format: ADME, organism-based; details: in vivo; method in brief: as §3
[11] = test system: PCSK9/LDLR (Homo sapiens), Q8NBP7+P01130 [D374Y]; experiment: Inhibition of PCSK9 D374Y mutant (unknown origin) and LDLR protein-protein interaction in human HepG2 cells assessed as increase in Bodipy FL-labelled LDL uptake preincubated for 16 hrs followed by Bodipy FL-labelled LDL addition and measured after 4 hrs by fluorescence assay; format: cell-based
Method in brief: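 HepG2 cells seeded at 2 × 10^5 cells/mL and attached overnight, then incubated 16 h with PCSK9-D374Y (2 μg/mL) plus compound (0.1 or 1 µM). Medium replaced with 10 μg/mL Bodipy FL LDL for 4 h. Cells washed with warm PBS; fluorescence read at ex 485/em 530 nm. Mean ± S.D.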

[12] = target: PCSK9/LDLR (Homo sapiens) (UniProt Q8NBP7+P01130); experiment: Inhibition of recombinant human His-tagged PCSK9 interaction with recombinant LDLR AB domain (unknown origin) at higher concentration measured after 3 hrs by horseradish peroxidase-coupled TMB substrate based spectrophotometry relative to control; format: protein assay; method in brief: as §1

Sequence of PCSK9/LDLR (Q8NBP7 31-152 limits assumed): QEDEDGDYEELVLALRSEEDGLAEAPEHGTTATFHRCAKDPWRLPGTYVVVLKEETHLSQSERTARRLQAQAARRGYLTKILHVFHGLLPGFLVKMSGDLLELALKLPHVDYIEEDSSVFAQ
Sequence of PCSK9/LDLR (Q8NBP7 153-692 limits assumed): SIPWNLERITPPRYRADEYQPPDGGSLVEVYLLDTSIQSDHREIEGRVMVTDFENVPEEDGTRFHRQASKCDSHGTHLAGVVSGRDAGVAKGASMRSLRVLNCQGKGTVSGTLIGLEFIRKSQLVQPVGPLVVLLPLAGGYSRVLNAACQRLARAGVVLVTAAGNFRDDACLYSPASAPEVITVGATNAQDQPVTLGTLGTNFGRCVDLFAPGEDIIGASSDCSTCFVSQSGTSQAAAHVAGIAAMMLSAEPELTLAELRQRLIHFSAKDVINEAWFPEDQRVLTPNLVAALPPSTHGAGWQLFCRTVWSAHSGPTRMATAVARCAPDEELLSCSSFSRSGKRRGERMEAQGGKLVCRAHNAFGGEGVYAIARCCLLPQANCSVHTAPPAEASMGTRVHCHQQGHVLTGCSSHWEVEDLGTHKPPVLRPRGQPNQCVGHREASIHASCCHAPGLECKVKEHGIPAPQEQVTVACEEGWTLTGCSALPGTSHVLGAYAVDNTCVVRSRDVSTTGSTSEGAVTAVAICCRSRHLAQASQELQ
Sequence of PCSK9/LDLR (P01130 22-860 partner limits assumed): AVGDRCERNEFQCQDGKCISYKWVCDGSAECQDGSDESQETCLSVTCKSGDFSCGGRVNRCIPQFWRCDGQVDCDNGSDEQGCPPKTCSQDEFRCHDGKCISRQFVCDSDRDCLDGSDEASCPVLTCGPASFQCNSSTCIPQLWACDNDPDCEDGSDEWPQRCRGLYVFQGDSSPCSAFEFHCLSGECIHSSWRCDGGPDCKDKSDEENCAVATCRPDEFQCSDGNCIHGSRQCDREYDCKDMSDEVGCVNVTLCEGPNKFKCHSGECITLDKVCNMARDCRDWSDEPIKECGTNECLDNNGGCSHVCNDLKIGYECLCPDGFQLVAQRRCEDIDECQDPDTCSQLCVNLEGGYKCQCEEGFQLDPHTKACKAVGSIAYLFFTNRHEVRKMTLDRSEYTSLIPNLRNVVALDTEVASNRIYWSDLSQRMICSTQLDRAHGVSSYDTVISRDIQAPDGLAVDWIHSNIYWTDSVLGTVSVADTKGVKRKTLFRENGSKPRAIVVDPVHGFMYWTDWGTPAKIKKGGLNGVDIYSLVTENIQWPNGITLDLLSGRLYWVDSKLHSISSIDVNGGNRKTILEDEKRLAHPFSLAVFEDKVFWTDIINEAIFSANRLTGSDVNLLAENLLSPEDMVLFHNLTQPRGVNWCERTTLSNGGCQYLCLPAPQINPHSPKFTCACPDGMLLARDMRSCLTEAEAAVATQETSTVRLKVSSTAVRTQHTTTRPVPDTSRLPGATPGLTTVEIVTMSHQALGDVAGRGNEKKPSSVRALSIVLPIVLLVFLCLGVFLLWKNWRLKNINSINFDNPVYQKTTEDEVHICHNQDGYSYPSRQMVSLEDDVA

For `Cc1cn(-c2cc(CN3CCN(C)CC3)cc(NC(=O)c3ccc(C)c(Nc4nccc(-c5ccccc5)n4)c3)c2)cn1`, the IC50 (PCSK9/LDLR) was 0.714 µM, the IC50 [1] was 2.57 µM and the IC50 [2] was > 10 µM. For the same compound, the IC50 [3] was 5.42 µM, the IC50 [4] was > 10 µM and the clearance [5] was 35.7 mL/min/kg. For the same compound, the Vd [6] was 5.65 L/kg, the half-life [7] was 3.29 h and the AUC(0-t) at 24 h [8] was 166 ng·h/mL. It also gave an AUC(0-inf) [9] of 187 ng·h/mL and an MRT inf [10] of 2.66 h.
In the case of `Cc1cn(-c2cc(NC(=O)c3ccc(C)c(Nc4nccc(-c5ccccc5)n4)c3)cc(C(F)(F)F)c2)cn1`, the IC50 (PCSK9/LDLR) is reported as 8.4 µM, the IC50 [1] is reported as 0.592 µM and the IC50 [3] is reported as 2.48 µM. The IC50 [4] was > 10 µM.
With `Cc1cc(-c2cc(NC(=O)c3ccc(C)c(Nc4nccc(-c5ccc(F)cc5)n4)c3)cc(N3CCN(C)CC3)c2)on1` the IC50 (PCSK9/LDLR) was 10.7 µM, the IC50 [1] was 3.1 µM and the IC50 [2] was > 10 µM. For the same compound, the IC50 [3] was 5.52 µM and the IC50 [4] was > 10 µM.
In the case of `Cc1cn(-c2cc(CN3CCCC[C@H]3C(N)=O)cc(NC(=O)c3ccc(C)c(Nc4nccc(-c5ccc(F)cc5)n4)c3)c2)cn1`, the IC50 (PCSK9/LDLR) is reported as 2.57 µM, the IC50 [1] is reported as 9.87 µM and the IC50 [2] is reported as > 10 µM. The IC50 [3] was > 10 µM and the IC50 [4] was > 10 µM.
In the case of `Cc1cn(-c2cc(NC(=O)c3ccc(C)c(Oc4cccc5ccncc45)c3)cc(N3CCN(C)CC3)c2)cn1`, the IC50 (PCSK9/LDLR) is reported as 0.078 µM, the IC50 [1] is reported as 0.227 µM and the IC50 [2] is reported as > 10 µM. For the same compound, the IC50 [3] was 3.29 µM, the IC50 [4] was 2.61 to 2.62 µM and the clearance [5] was 50.8 mL/min/kg. For the same compound, the Vd [6] was 6.7 L/kg, the half-life [7] was 2.77 h and the AUC(0-t) at 24 h [8] was 128 ng·h/mL. The AUC(0-inf) [9] was 133 ng·h/mL, the MRT inf [10] was 2.3 h and the inhibition [11] was “Dose-dependent effect”. For the same compound, the Imax [12] was > 35%.
In the case of `Cc1cn(-c2cc(CCS(N)(=O)=O)cc(NC(=O)c3ccc(C)c(Nc4nccc(-c5ccccc5)n4)c3)c2)cn1`, the IC50 (PCSK9/LDLR) is reported as 13.4 µM, the IC50 [1] is reported as 6 µM and the IC50 [2] is reported as > 10 µM. The IC50 [3] was > 10 µM, the IC50 [4] was > 10 µM and the clearance [5] was 110 mL/min/kg. It also gave a Vd [6] of 1.72 L/kg, a half-life [7] of 0.216 h and an AUC(0-t) at 24 h [8] of 58.5 ng·h/mL. For the same compound, the AUC(0-inf) [9] was 63.7 ng·h/mL and the MRT inf [10] was 0.239 h.
With `Cc1cn(-c2cc(NC(=O)c3ccc(C)c(C(=O)c4cccc(C#N)c4)c3)cc(N3CCN(C)CC3)c2)cn1` the IC50 (PCSK9/LDLR) was 2.13 µM, the IC50 [1] was > 10 µM and the IC50 [2] was > 10 µM. For the same compound, the IC50 [3] was > 10 µM, the IC50 [4] was > 10 µM and the clearance [5] was 81 mL/min/kg. For the same compound, the Vd [6] was 4.7 L/kg, the half-life [7] was 1.09 h and the AUC(0-t) at 24 h [8] was 78 ng·h/mL. The AUC(0-inf) [9] was 83 ng·h/mL and the MRT inf [10] was 0.96 h.
In the case of `Cc1cn(-c2cc(NC(=O)c3ccc(C)c(Nc4nccc(-c5ccc(F)cc5)n4)c3)cc(N3CCOCC3)c2)cn1`, the IC50 (PCSK9/LDLR) is reported as 40.1 µM, the IC50 [1] is reported as 0.79 µM and the IC50 [2] is reported as > 10 µM. For the same compound, the IC50 [3] was > 10 µM and the IC50 [4] was > 10 µM.
In the case of `Cc1cn(-c2cc(/C=C/C(=O)O)cc(NC(=O)c3ccc(C)c(Nc4nccc(-c5ccccc5)n4)c3)c2)cn1`, the IC50 (PCSK9/LDLR) is reported as 11.3 µM, the IC50 [1] is reported as 2.77 µM and the IC50 [2] is reported as > 10 µM. For the same compound, the IC50 [3] was > 10 µM and the IC50 [4] was > 10 µM.
With `Cc1cn(-c2cc(CCC(=O)O)cc(NC(=O)c3ccc(C)c(Nc4nccc(-c5ccccc5)n4)c3)c2)cn1` the IC50 (PCSK9/LDLR) was 9.28 µM, the IC50 [1] was 0.347 µM and the IC50 [2] was > 10 µM. For the same compound, the IC50 [3] was > 10 µM and the IC50 [4] was > 10 µM.

Source: ChEMBL document CHEMBL4627281, “A small molecule inhibitor of PCSK9 that antagonizes LDL receptor binding via interaction with a cryptic PCSK9 binding groove” (Bioorg Med Chem, 2020)
